Test results published in publication PMC12749109 (Nature Communications, 2025).
“Also recorded” adds a separate entry of the source. Like-named read-outs stand apart in the source and are kept apart here.

Legend:
[1] = system: DSS-induced intestinal inflammation; format: in vivo, chicken; conditions: chicken, 4% DSS oral gavage, daily i.p. peptide
Procedure, shortened: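 Forty 21-day-old male yellow-feathered broilers were split into control, DSS and two peptide groups under 24 h light, with free food and water. DSS groups were gavaged with […] of 4% DSS daily from day 21 to 29. Treated birds got 100 μL of 50 μM peptide i.p. daily. TNF-α, IL-1β and IL-6 were measured by ELISA in jejunum/ileum homogenates (1:9 w/v ice-cold PBS, pH 7.4; 5000 × g, 10 min, 4 °C).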

ZO-1, occludin [2] = experiment: IHC of ZO-1 and occludin in colon, DSS-induced colitis, wild-type mice; format: in vivo; conditions: mouse colon, 3% DSS, peptide 3 μM daily i.p.
Procedure, shortened: (§1)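 Colon sections from DSS-treated mice were incubated overnight at 4 °C with anti-ZO-1 (1:1000) or anti-occludin (1:200), then HRP-conjugated secondary antibody. Signal was developed with DAB, sections counterstained with hematoxylin, and staining quantified by image analysis.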

GALR2 [3] = experiment: SRE-luc luciferase; format: cell-based; conditions: HEK293, GALR2, luciferase, 12 h
Procedure, shortened: (§2)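 HEK293 cells were transfected (Lipofectamine) with empty pcDNA3.1 or GALR plasmid (2 μg) plus CRE, NFAT-RE or SRE luciferase reporter. After 36 h, medium was replaced with serum-free medium containing test peptide, diluted in DMEM from a 1 mM water stock, for 12 h. Luciferase was read 48 h post-transfection. Technical triplicate; mean ± SD; 37 °C, 5% CO2.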

DSS-induced colitis [4] = experiment: DSS-induced colitis in wild-type mice, overall therapeutic efficacy; format: in vivo, mouse; conditions: for alleviation of colitis / intestinal inflammation, overall: chicken and mouse colitis models, overall statement
mGALR2 mutants = experiment: Tango β-arrestin2 recruitment, binding-site mutants; format: cell-based, mouse
GALR2b = experiment: Tango β-arrestin2 recruitment, HTLA cells; format: cell-based, chicken
Procedure, shortened: (§3)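 Tango assay used HTLA cells, a HEK293T line expressing a tTA-dependent luciferase reporter and β-arrestin2, transfected with GALR plasmid (2 μg). Test peptide in serum-free DMEM was added 36 h post-transfection for 12 h, then luciferase activity was measured. Mean ± SD.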

Gnaq = experiment: 2% DSS colitis in Gnaq cKO mice, overall; format: in vivo, mouse; conditions: Gnaq cKO (gut epithelial) mice, vs AAV control mice
Procedure, shortened: (§4)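 Male Arrb2fl/fl or Gnaqfl/fl mice (7–8 weeks) were fasted overnight, anaesthetised, and given 100 μL AAV8-Vil-cre or AAV8-Vil-null (1E+11 vg/mL) by catheter 4 cm into the colon. One week later they received 2% DSS in drinking water for 7 days. Read-outs were body weight, DAI, colon length, H&E, serum IL-6/IL-1β ELISA, and colonic Il6/Tnf/Il1b/Tgfb1/Tjp1/Ocln mRNA.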

ARRB2 = experiment: 2% DSS colitis in Arrb2 cKO mice, overall; format: in vivo, mouse; conditions: Arrb2 cKO (gut epithelial) mice, vs AAV control mice
Procedure, shortened: as §4

GALR2 [5] = experiment: DSS-induced colitis in Galr2-KO mice, overall; format: in vivo, mouse; conditions: Galr2-KO mice (or GALR2 inhibition where stated), cGAL53 3 μM
GALR3 [6] = experiment: DSS-induced colitis in Galr3-KO mice, overall; format: in vivo, mouse; conditions: 3% DSS, cGAL53 3 μM
[7] = Tolerability of peptide alone in healthy male mice, overall; format: in vivo, mouse; conditions: daily i.p. for six consecutive days
Procedure, shortened: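 Healthy male mice received daily i.p. test peptide for six consecutive days alongside a saline-injected control group. Body weight, water intake, food intake and colon length were recorded.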

GALR1 [8] = experiment: SRE-luc luciferase; format: cell-based; conditions: HEK293, GALR1, luciferase, 12 h
Procedure, shortened: as §2

GALR2 [9] = experiment: NFAT-luc luciferase; format: cell-based; conditions: HEK293, GALR2, luciferase, 12 h
Procedure, shortened: as §2

GALR3 [10] = experiment: SRE-luc luciferase; format: cell-based; conditions: HEK293, GALR3, luciferase, 12 h
Procedure, shortened: as §2

intestinal barrier = experiment: FD4 intestinal permeability, Galr2-KO mice; format: in vivo, mouse; conditions: Galr2-deficient mice, DSS
Procedure, shortened: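 Mice were fasted 12 h before and during the test, then gavaged with FITC-dextran FD4 (25 mg/mL in 0.05 M PBS) at 20 mL/kg. Plasma was collected 3 h later, diluted 1:2 in PBS, and fluorescence read at excitation 490 nm / emission 520 nm.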

ZO-1, occludin [11] = experiment: IHC of ZO-1 and occludin in colon, Galr2-KO mice; format: in vivo, mouse; conditions: DSS, compared with Galr2 KO-DSS group
Procedure, shortened: as §1

DSS-induced colitis [12] = experiment: H&E histology/HAI and endoscopy, DSS-induced colitis, wild-type mice; format: in vivo; conditions: mouse, 3% DSS, peptide 3 μM daily i.p.
Procedure, shortened: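 Colons from mice given 3% DSS (8 days) and daily i.p. test peptide (3 μM) were fixed in 4% paraformaldehyde, paraffin-embedded, sectioned and H&E-stained. Sections were scored for epithelial damage, inflammatory infiltration, crypt loss and ulceration; n = 6/group.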

TNBS-induced colitis = TNBS-induced colitis in C57BL/6 mice, overall therapeutic efficacy; format: in vivo, mouse; conditions: TNBS intrarectal, peptide 3 μM
Procedure, shortened: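 Male C57BL/6 mice (8–12 weeks) under 1.5% isoflurane received 100 μL of 2.5% TNBS (5% TNBS in water mixed 1:1 with ethanol) into the colon lumen. Controls received 50% ethanol only. Test peptide was given at 3 μM. Weight was monitored daily, and mice were killed 72 h after induction for colon length and histology; n = 6/group.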

Caco2 cells [13] = experiment: RT-qPCR cytokine expression, Caco2 cell inflammation model; format: cell-based, human; conditions: IL-1β + TNF-α
colon transcriptome = experiment: RNA-seq of colon tissue, DSS-induced colitis mice; format: in vivo; conditions: mouse colon
Procedure, shortened: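 Total RNA was extracted from mouse colon with Trizol, sequenced on BGIseq500 and mapped to the mouse genome. Data were analysed in R and reported as mean ± SEM.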

GALR2 [14] = experiment: Tango and BRET β-arrestin2 recruitment; format: cell-based
Procedure, shortened: as §3

GALR1 [15] = experiment: Tango β-arrestin2 recruitment, HTLA cells; format: cell-based
Procedure, shortened: as §3

DSS-induced colitis [16] = experiment: DSS-induced colitis, female mice, overall therapeutic efficacy; format: in vivo, mouse; conditions: female C57BL/6 mice, 2.5% DSS, peptide 3 μM daily i.p.
Procedure, shortened: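 Female C57BL/6 mice (9–10 weeks, 20 ± 2 g) were randomised into four groups and given 2.5% DSS in drinking water ad libitum for 8 days, with daily i.p. test peptide (3 μM). Body weight was recorded daily. Colon length was measured after sacrifice, and distal colon was fixed in 4% formalin.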

GALR2 [17] = experiment: CRE-luc luciferase; format: cell-based; conditions: HEK293, GALR2, luciferase, 12 h
Procedure, shortened: as §2

GALR3 [18] = experiment: Tango β-arrestin2 recruitment, HTLA cells; format: cell-based
Procedure, shortened: as §3

GALR1 [19] = experiment: CRE-luc luciferase; format: cell-based; conditions: HEK293, GALR1, luciferase, 12 h
Procedure, shortened: as §2

GALR1 [20] = experiment: NFAT-luc luciferase; format: cell-based; conditions: HEK293, GALR1, luciferase, 12 h
Procedure, shortened: as §2

GALR3 [21] = experiment: NFAT-luc luciferase; format: cell-based; conditions: HEK293, GALR3, luciferase, 12 h
Procedure, shortened: as §2

GALR3 [22] = experiment: CRE-luc luciferase; format: cell-based; conditions: HEK293, GALR3, luciferase, 12 h
Procedure, shortened: as §2

GALR2 [23] = experiment: G protein versus β-arrestin2 signaling bias at GALR2; format: cell-based
DSS-induced colitis [24] = experiment: DSS-induced colitis with M871 or SNAP37889 ± cGAL53, overall; format: in vivo; conditions: mouse, 3% DSS; antagonist 10 nmol/mouse + cGAL53 3 μM
Procedure, shortened: (§5)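 Male C57BL/6 mice (20 ± 2 g, 7–8 weeks) received 3% DSS with daily i.p. test peptide (3 μM). A GALR2 or GALR3 antagonist (10 nmol/mouse, in 10% DMSO/40% PEG 300/30% Tween-20/20% saline) was given 30 min before each peptide dose. Controls followed the standard DSS protocol.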

Caco2 cells [25] = experiment: RT-qPCR cytokine expression, Caco2 cell inflammation model with GALR antagonists; format: cell-based, human; conditions: Caco-2 inflammation model, IL-1β + TNF-α
DSS-induced colitis [26] = experiment: DSS-induced colitis with M871 or SNAP37889 ± cGAL29, overall; format: in vivo; conditions: mouse
Procedure, shortened: as §5

GWTLNSAGYLLGPRRIDHLLMIKEMPIARGREEAPGA-YAVDNHRSFNDKHGFT-NH2 [cGAL53]
IBD-related symptoms in DSS-treated chickens [1]: ameliorated IBD-related symptoms in chickens, manifested as reductions of body weight loss, intestinal bleeding points and tissue damage | IBD-related symptoms in DSS-treated chickens ([1]; listed as GAL53): superior therapeutic efficacy | ZO-1 and occludin protein and mRNA levels (ZO-1, occludin [2]): markedly enhanced | Gi (SRE-luc) activation (GALR2 [3]): can activate; also recorded: activated | colitis symptoms (DSS-induced colitis [4]; WT mice, 3% DSS, cGAL53 3 μM): significant improvement in colitis symptoms | alleviation of colitis / intestinal inflammation, overall (DSS-induced colitis [4]): superior therapeutic efficacy compared to the conserved GAL29 peptide; also recorded: superior protective effects against DSS-induced inflammation in both chickens and mice; also recorded: alleviates colitis-associated weight loss, colon shortening, bleeding, and inflammation in both chickens and mice; also recorded: greater therapeutic efficacy in treating intestinal inflammation in chickens and mice | alleviation of colitis / intestinal inflammation, overall (DSS-induced colitis [4]; listed as GAL53): superior protective effects against intestinal inflammation in birds and mammals; also recorded: exerts protective effects in chemical models of IBD | alleviation of colitis / intestinal inflammation, overall (DSS-induced colitis [4]; listed as chicken GAL53): superior efficacy over the conserved GAL29 | DSS-induced body weight reduction, colon shortening and DAI increase (DSS-induced colitis [4]; mouse, 3% DSS in drinking water, peptide 3 μM daily i.p.): superior therapeutic efficacy over the shorter galanin variants (cGAL29 and hGAL30); also recorded: superior therapeutic efficacy in mouse colitis compared to cGAL29 | β-arrestin2 recruitment after mutation of predicted unique binding sites (mGALR2 mutants): affected | ARRB2 (β-arrestin2) recruitment (GALR2b): significantly enhanced | ability to alleviate weight loss, colon shortening, intestinal damage, inflammation (Gnaq): significantly reduced | therapeutic effects (weight loss, colon shortening, intestinal damage, inflammation) (ARRB2): significantly diminished; also recorded: negated the therapeutic effects | colitis symptoms / effects of cGAL53 (GALR2 [5]): abolished in Galr2-deficient mice; also recorded: did not exhibit any change; also recorded: completely abolishes the effects of cGAL53 | colitis symptoms (GALR3 [6]): significant improvement in colitis symptoms | body weight, water and food intake, colon length (tolerability) [7]: neither peptide affected body weight, water, and food intake, nor colon length, indicating good tolerability | Gi (SRE-luc) activation (GALR1 [8]): not GALR1 | Gq (NFAT-luc) activation (GALR2 [9]): can activate; also recorded: activated | Gi (SRE-luc) activation (GALR3 [10]): can activate | circulating FD4 tracer levels (intestinal barrier): remained unchanged | expression of ZO-1 and occludin (ZO-1, occludin [11]): did not increase | endoscopic and colon tissue damage scores (DSS-induced colitis [12]): most pronounced improvements | TNBS-induced colitis (colon length, histopathological damage) (TNBS-induced colitis): more effective than cGAL29, nearly reversing the colon length and histopathological damage | concentration giving (similar) anti-inflammatory effect (Caco2 cells [13]): 0.1 µM | expression of Il6, Il23 and Tgfb1 induced by IL-1β and TNF-α (Caco2 cells [13]; RT-qPCR): reduced | DSS-changed pathways (KEGG) (colon transcriptome): significantly modulated | expression levels of immune-related genes (colon transcriptome): significantly reduced | inflammation-related pathways (GSVA) (colon transcriptome; compared to cGAL29): significantly greater reductions | ARRB2 (β-arrestin2) recruitment (GALR2 [14]): significantly enhanced; also recorded: preferentially activated ARRB2 | ARRB2 (β-arrestin2) recruitment (GALR1 [15]): significantly enhanced | therapeutic effect in female mice with DSS-induced colitis (DSS-induced colitis [16]): superior therapeutic benefits | Gs (CRE-luc) activation (GALR2 [17]): can activate; also recorded: activated | ARRB2 (β-arrestin2) recruitment (GALR3 [18]): significantly enhanced | Gs (CRE-luc) activation (GALR1 [19]): not GALR1 | Gq (NFAT-luc) activation (GALR1 [20]): not GALR1 | Gq (NFAT-luc) activation (GALR3 [21]): can activate | Gs (CRE-luc) activation (GALR3 [22]): can activate | bias at GALR2 (GALR2 [23]): β-arrestin2- biased agonizts of GALR2 | G protein activation / ARRB2 recruitment via GALR2 (GALR2 [23]; GALR2, overall statement): significantly enhances the recruitment of ARRB2 to GALR2

O=C1C(=Nc2cccc(C(F)(F)F)c2)c2ccccc2N1c1ccccc1 [SNAP37889]
effect of antagonist on ability of cGAL53 to alleviate colitis (DSS-induced colitis [24]): cGAL53 was still effective in treating colitis symptoms in mice | block of anti-inflammatory effect of cGAL53 by antagonist (Caco2 cells [25]): not by SNAP37889 | effect of antagonist on therapeutic efficacy of cGAL29 (DSS-induced colitis [26]): exerted inhibitory effects on the therapeutic efficacy of cGAL29
